The record followed here is ChEMBL document CHEMBL1148735, “4-Substituted trinems as broad spectrum beta-lactamase inhibitors: structure-based design, synthesis, and biological activity” (J Med Chem, 2007).

Structures are written as SMILES.

For one assay, the target named is T1, Beta-lactamase SHV-1 (Escherichia coli, UniProt P0AD63).
T1 sequence (P0AD63 whole entry): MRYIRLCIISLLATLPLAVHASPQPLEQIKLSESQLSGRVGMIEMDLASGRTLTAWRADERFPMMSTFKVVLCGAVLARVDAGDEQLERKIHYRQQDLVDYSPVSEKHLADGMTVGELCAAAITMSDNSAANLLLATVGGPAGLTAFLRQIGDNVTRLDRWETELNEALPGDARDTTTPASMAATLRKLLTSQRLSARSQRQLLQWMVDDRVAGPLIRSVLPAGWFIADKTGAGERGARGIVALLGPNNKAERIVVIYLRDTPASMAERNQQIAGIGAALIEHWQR
The assay can be described thus: Inhibition of Escherichia coli SHV1. Put shortly: (§1)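 Recombinant β-lactamase, expressed in the pET system without its signal peptide and carrying an N-terminal His6 tag, purified on Ni-NTA. Inhibitor made as a 50 mM DMSO stock, then diluted in 50 mM phosphate pH 7 with 10% DMSO final. Enzyme and inhibitor preincubated 10 min at 37 °C. Started with prewarmed nitrocefin; A490 read every 30 s for 10 min at 37 °C.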

The target of another assay is Beta-lactamase (Enterobacter cloacae, UniProt P05364). Nature of the assay: Inhibition of Enterobacter cloacae AmpC.
The target in a further assay is Beta-lactamase TEM (Escherichia coli, UniProt P62593). The assay can be described thus: Inhibition of Escherichia coli TEM1. Put shortly: as §1
Beta-lactamase TEM, sequence (P62593 whole entry): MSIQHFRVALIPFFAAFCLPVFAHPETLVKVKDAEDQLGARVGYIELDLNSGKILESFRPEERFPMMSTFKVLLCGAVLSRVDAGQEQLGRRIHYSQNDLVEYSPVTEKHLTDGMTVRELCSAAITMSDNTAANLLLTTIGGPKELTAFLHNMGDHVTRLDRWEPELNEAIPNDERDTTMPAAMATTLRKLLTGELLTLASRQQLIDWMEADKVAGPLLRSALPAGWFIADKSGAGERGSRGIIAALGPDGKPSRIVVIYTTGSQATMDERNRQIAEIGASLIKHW

Beta-lactamase, sequence (P05364 whole entry): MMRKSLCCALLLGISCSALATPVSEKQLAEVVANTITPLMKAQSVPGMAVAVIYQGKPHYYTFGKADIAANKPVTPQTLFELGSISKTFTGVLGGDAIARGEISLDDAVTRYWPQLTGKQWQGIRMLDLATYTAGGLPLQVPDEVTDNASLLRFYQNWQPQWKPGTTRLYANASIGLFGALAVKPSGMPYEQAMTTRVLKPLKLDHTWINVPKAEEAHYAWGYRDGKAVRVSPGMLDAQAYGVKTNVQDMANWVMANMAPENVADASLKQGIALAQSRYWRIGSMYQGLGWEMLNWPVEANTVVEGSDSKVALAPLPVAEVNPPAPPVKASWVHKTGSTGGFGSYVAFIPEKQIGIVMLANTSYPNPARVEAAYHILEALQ

The IC50 is the midpoint of a concentration-inhibition curve. Higher therefore signals weaker potency. As to `C/C=C1/C(=O)N2C(C(=O)O)=C3[C@@H](OCC)CCC[C@@H]3[C@H]12`, the IC50 against Beta-lactamase SHV-1 came to 0.385 µM; against Beta-lactamase, 0.229 µM; on Beta-lactamase TEM, 0.057 µM.

As to `C/C=C1/C(=O)N2C(C(=O)O)=C3[C@@H](OCCCC)CCC[C@@H]3[C@H]12`, the half-inhibitory concentration (IC50) against Beta-lactamase SHV-1 turned out to be 0.206 µM; on Beta-lactamase, 0.72 µM; against Beta-lactamase TEM, 0.032 µM.

For `C/C=C1/C(=O)N2C(C(=O)O)=C3[C@@H](CCC[C@H]3OCC)[C@H]12`, the IC50 on Beta-lactamase SHV-1 came out at 0.284 µM; on Beta-lactamase, 0.295 µM; at Beta-lactamase TEM, 0.022 µM.

As to `C/C=C1/C(=O)N2C(C(=O)O)=C3[C@@H](OCCF)CCC[C@@H]3[C@H]12`, the half-inhibitory concentration (IC50) against Beta-lactamase SHV-1 was 0.148 µM; at Beta-lactamase, 1.02 µM; on Beta-lactamase TEM it was 0.021 µM.

On to `C/C=C1/C(=O)N2C(C(=O)O)=C3[C@@H](OC(C)C)CCC[C@@H]3[C@H]12`, for which the half-inhibitory concentration (IC50) at Beta-lactamase SHV-1 stood at 0.34 µM; on Beta-lactamase it was 0.341 µM; on Beta-lactamase TEM, 0.039 µM.

On to `C/C=C1/C(=O)N2C(C(=O)O)=C3[C@@H](CCC[C@H]3OCCCC)[C@H]12`, for which the IC50 at Beta-lactamase SHV-1 stood at 0.219 µM; on Beta-lactamase, 0.43 µM; against Beta-lactamase TEM, 0.012 µM.

On to `C/C=C1/C(=O)N2C(C(=O)O)=C3[C@@H](OCCC#N)CCC[C@@H]3[C@H]12`, for which the IC50 at Beta-lactamase SHV-1 worked out at 0.152 µM; against Beta-lactamase it was 0.209 µM; against Beta-lactamase TEM, 0.018 µM.
